# Experimental data pooled from the literature.
# SLC6A3: Sodium-dependent dopamine transporter (SLC6A3, Homo sapiens, UniProt Q01959)
# PDE10A: cAMP and cAMP-inhibited cGMP 3',5'-cyclic phosphodiesterase 10A (PDE10A, Homo sapiens, UniProt Q9Y233)
SMILES,target,observed,mode,method,tested at,setting,inhibition
CCOC(=O)[C@@]12C[C@@H]1[C@@H](n1ccc3c(NCCCCCCCc4ccccc4)nc(C#Cc4ccccc4)nc31)[C@H](O)[C@@H]2O,SLC6A3,ligand displacement,,radioligand,10 µM,,25%
COc1ccc2ccnc(Cc3ccc(OC)c(OC)c3)c2c1,PDE10A,enzyme activity,inhibitor,FP,0.1 µM,,11%
CCOC(=O)[C@@]12C[C@@H]1[C@@H](n1cnc3c(NCc4cccc(Cl)c4)nc(I)nc31)[C@H](O)[C@@H]2O,SLC6A3,ligand displacement,,radioligand,10 µM,,37%
COc1cc2ncnc(Cc3cccc(-c4ccccc4)c3)c2cc1OC,PDE10A,enzyme activity,inhibitor,FP,0.1 µM,,63%
C#Cc1cc(-c2cc(Nc3nc(N[C@@H](C)c4ccc(F)cn4)ncc3Cl)n[nH]2)ccc1C=O,"Dual specificity protein kinase CLK4 (CLK4, Homo sapiens, UniProt Q9HAZ1)",enzyme activity,inhibitor,,0.2 µM,,53.5%
NC(=O)CC[C@H](N)C(=O)NCC(=O)NCC(=O)N[C@@H](CC(=O)O)C(=O)N[C@@H](Cc1ccccc1)C(=O)O,"Angiotensin-converting enzyme (ACE, Homo sapiens, UniProt P12821)",enzyme activity,inhibitor,,1.4 mM,,49.9%
COc1cc2ncnc(Cc3cccc(-c4ccccc4)c3C)c2cc1OC,PDE10A,enzyme activity,inhibitor,FP,0.1 µM,,54%
CN(C)CCOC(=O)COc1ccc(Cl)cc1,"Peroxisome proliferator-activated receptor gamma (PPARG, Homo sapiens, UniProt P37231)",cell-free assay,,TR-FRET,1 µM,,3.65%
CCOC(=O)[C@@]12C[C@@H]1[C@@H](n1cnc3c(NCCCCCCc4ccccc4)nc(C#Cc4ccc(Cl)s4)nc31)[C@H](O)[C@@H]2O,SLC6A3,ligand displacement,,radioligand,10 µM,,23%
CCN1/C(=C/C(C)=O)Sc2ccc(F)cc21,SLC6A3,ligand displacement,,radioligand,10 µM,,1.26%
c1ccc2c(Cc3ccc4cnn(C5COC5)c4c3)nccc2c1,PDE10A,enzyme activity,inhibitor,FP,0.1 µM,,6%
CCOC(=O)[C@@]12C[C@@H]1[C@@H](n1cnc3c(Nc4ccccc4)nc(C#Cc4ccc(Cl)s4)nc31)[C@H](O)[C@@H]2O,SLC6A3,ligand displacement,,radioligand,10 µM,,89%
NC/C(=C\F)COc1cccc(Cn2c(=S)[nH]c(=O)c3[nH]cnc32)c1,"D(3) dopamine receptor (DRD3, Homo sapiens, UniProt P35462)",ligand displacement,,radioligand,10 µM,,< 50%
CNC(=O)[C@@]12C[C@@H]1[C@@H](n1cnc3c(NCc4cccc(Cl)c4)nc(C#Cc4ccc(Cl)s4)nc31)[C@H](O)[C@@H]2O,SLC6A3,ligand displacement,,radioligand,10 µM,,75%
COc1cc2ncnc(Cc3cccc4ccccc34)c2cc1OC,PDE10A,enzyme activity,inhibitor,FP,0.1 µM,,56%
Cc1cc(O)c(-c2ccc([C@@H](C)CN(C)C)cc2)c2c1[nH]c(=O)c1sccc12,"Serine/threonine-protein kinase ATR (ATR, Homo sapiens, UniProt Q13535)",cell-free assay,inhibitor,,0.1 µM,lysate,8.12%
COc1cc2ncnc(Cc3cccc(-c4ccccc4OC)c3)c2cc1OC,PDE10A,enzyme activity,inhibitor,FP,0.1 µM,,31%
OC[C@@]12C[C@@H]1[C@@H](n1cnc3c(NCCCCCCc4ccccc4)nc(I)nc31)[C@H](O)[C@@H]2O,SLC6A3,ligand displacement,,radioligand,10 µM,,79%
